In ChEMBL document CHEMBL1833812, “Synthesis, biological evaluation, and automated docking of constrained analogues of the opioid peptide H-Dmt-D-Ala-Phe-Gly-NH₂ using the 4- or 5-methyl substituted 4-amino-1,2,4,5-tetrahydro-2-benzazepin-3-one scaffold” (J Med Chem, 2011):

Experiments:
[1] = molecular target: T1, Mu-type opioid receptor (Rattus norvegicus, UniProt P33535); experiment: Displacement of [3H]DAMGO from rat brain Mu-type opioid receptor by liquid scintillation counting
Method in brief: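 Wistar male rat (250–300 g) brain membrane homogenate, 0.2–0.4 mg protein/tube, with 0.5 nM [3H]DAMGO and competitor 10^-11–10^-5 M in 50 mM Tris-HCl pH 7.4, 1 h at 25 °C. Stopped by GF/C filtration, ice-cold Tris washes, scintillation counted. Nonspecific binding with 10 μM naloxone; duplicate runs, one/two-site competition fit for Ki.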

[2] = molecular target: Delta-type opioid receptor (Rattus norvegicus, UniProt P33533); experiment: Displacement of [3H]Ile-deltorphin-2 from rat brain delta-type opioid receptor by liquid scintillation counting
Method in brief: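 Wistar male rat (250–300 g) brain membranes, 0.2–0.4 mg protein/tube, 2 nM [3H]Ile5,6-deltorphin-2 plus 0.25 mg BSA/tube, competitor 10^-11–10^-5 M, 50 mM Tris-HCl pH 7.4, 45 min at 35 °C. GF/B filtration, ice-cold Tris washes, scintillation counting. Nonspecific binding with 10 μM naloxone; duplicates, one/two-site competition fit for Ki.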

[3] = species on record: Rattus norvegicus; experiment: Selectivity ratio of Ki of rat brain delta-type opioid receptor to Ki of rat brain Mu-type opioid receptor
[4] = molecular target: T1, Mu-type opioid receptor; experiment: Agonist activity at rat brain mu-opioid receptor assessed as [35S]GTPgammaS binding by liquid scintillation counting; format: functional
Method in brief: (§1)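 Rat brain membranes (15 μg protein/tube) with 0.05 nM [35S]GTPγS and opioids 10^-10–10^-5 M, plus 30 μM GDP, 100 mM NaCl, 3 mM MgCl2, 1 mM EGTA in 50 mM Tris-HCl pH 7.4, 60 min at 30 °C. Started by protein, stopped with ice-cold buffer and GF/B filtration, scintillation counted. Nonspecific binding with 10 μM unlabeled GTPγS; stimulation as % of specific binding over basal (no opioid).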

[5] = molecular target: Mu-type opioid receptor (Rattus norvegicus) (UniProt P33535); experiment: Agonist activity at rat brain Mu-type opioid receptor assessed as [35S]GTPgammaS binding by liquid scintillation counting relative to control; format: functional; method in brief: as §1
[6] = molecular target: Mu-type opioid receptor (Homo sapiens, UniProt P35372); experiment: Agonist activity at Mu-type opioid receptor; format: functional
[7] = molecular target: Delta-type opioid receptor (Homo sapiens, UniProt P41143); experiment: Agonist activity at delta-type opioid receptor; format: functional
[8] = molecular target: Mu-type opioid receptor (Cavia porcellus, UniProt P97266); experiment: Agonist activity at guinea pig ileum Mu-type opioid receptor; format: functional, tissue-based
Chain of Mu-type opioid receptor (Cavia porcellus, UniProt P97266) (P97266 whole entry): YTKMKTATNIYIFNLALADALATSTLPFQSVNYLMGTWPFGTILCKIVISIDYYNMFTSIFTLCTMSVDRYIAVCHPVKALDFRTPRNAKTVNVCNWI

Chain of Delta-type opioid receptor (Rattus norvegicus, UniProt P33533) (P33533 whole entry): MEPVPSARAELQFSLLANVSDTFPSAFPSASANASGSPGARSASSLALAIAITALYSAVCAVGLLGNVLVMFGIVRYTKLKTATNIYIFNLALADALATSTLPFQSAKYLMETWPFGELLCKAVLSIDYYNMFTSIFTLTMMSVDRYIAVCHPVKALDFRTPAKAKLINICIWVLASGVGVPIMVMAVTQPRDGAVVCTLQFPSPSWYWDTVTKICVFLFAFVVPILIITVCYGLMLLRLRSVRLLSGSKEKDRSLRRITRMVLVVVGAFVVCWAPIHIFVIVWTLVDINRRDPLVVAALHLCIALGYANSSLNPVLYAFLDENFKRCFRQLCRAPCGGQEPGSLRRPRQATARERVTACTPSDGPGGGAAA
Chain of Mu-type opioid receptor (Rattus norvegicus) (P33535 whole entry): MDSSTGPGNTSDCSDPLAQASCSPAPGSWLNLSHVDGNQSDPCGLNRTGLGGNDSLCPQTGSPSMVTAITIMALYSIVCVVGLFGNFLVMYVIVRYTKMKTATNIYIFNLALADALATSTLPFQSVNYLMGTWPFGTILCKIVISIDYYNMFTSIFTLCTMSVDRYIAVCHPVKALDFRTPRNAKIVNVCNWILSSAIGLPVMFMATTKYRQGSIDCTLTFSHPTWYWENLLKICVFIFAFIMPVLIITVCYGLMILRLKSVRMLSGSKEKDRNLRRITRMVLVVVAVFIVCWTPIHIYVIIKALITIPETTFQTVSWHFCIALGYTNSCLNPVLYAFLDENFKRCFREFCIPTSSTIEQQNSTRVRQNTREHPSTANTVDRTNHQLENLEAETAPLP
T1 sequence (P33535 whole entry): as above
Chain of Mu-type opioid receptor (Homo sapiens, UniProt P35372) (P35372 whole entry): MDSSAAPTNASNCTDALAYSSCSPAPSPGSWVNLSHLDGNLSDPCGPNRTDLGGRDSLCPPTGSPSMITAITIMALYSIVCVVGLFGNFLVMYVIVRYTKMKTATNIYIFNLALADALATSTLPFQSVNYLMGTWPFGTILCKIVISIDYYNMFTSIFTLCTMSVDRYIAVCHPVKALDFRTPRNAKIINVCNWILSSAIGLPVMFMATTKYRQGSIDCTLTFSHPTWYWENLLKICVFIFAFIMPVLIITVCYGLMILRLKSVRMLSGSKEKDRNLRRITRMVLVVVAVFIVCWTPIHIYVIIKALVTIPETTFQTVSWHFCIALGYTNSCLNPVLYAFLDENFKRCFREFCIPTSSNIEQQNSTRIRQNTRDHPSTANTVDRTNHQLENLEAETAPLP
Chain of Delta-type opioid receptor (Homo sapiens, UniProt P41143) (P41143 whole entry): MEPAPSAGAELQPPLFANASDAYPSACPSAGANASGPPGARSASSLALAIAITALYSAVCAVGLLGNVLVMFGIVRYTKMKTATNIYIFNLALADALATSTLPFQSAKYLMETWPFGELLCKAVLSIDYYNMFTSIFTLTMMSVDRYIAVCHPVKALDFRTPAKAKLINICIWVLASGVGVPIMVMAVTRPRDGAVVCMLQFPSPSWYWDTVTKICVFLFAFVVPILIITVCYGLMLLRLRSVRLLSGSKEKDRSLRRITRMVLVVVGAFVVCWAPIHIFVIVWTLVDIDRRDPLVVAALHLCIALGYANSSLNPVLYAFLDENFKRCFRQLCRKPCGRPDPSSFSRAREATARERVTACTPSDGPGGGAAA

Cc1cc(O)cc(C)c1C[C@H](N)C(=O)N[C@H](C)C(=O)N[C@@H]1C(=O)N(CC(N)=O)Cc2ccccc2[C@@H]1C
Ki [1]: 0.025 nM | Ki [2]: 1.7 nM | Ratio Ki [3]: 68 | EC50 [4]: 36 nM | Emax [5]: 191%

Cc1cc(O)cc(C)c1C[C@H](N)C(=O)N[C@H](C)C(=O)N[C@@H]1C(=O)N(CC(N)=O)Cc2ccccc2[C@H]1C
Ki [1]: 14 nM | Ki [2]: 720 nM | Ratio Ki [3]: 51 | EC50 [4]: 685 nM | Emax [5]: 130%

Cc1cc(O)cc(C)c1C[C@H](N)C(=O)N[C@H](C)C(=O)N[C@@]1(C)Cc2ccccc2CN(CC(N)=O)C1=O
Ki [1]: 4.6 nM | Ki [2]: 859 nM | Ratio Ki [3]: 187 | EC50 [4]: 941 nM | Emax [5]: 159%

Cc1cc(O)cc(C)c1C[C@H](N)C(=O)N[C@H](C)C(=O)N[C@H]1C(=O)N(CC(N)=O)Cc2ccccc2[C@H]1C
Ki [1]: 0.4 nM | Ki [2]: 490 nM | Ratio Ki [3]: 1220 | EC50 [4]: 184 nM | Emax [5]: 167%

Cc1cc(O)cc(C)c1C[C@H](N)C(=O)N[C@H](C)C(=O)N[C@]1(C)Cc2ccccc2CN(CC(N)=O)C1=O
Ki [1]: 0.3 nM | Ki [2]: 63 nM | Ratio Ki [3]: 210 | EC50 [4]: 288 nM | Emax [5]: 154%

C[C@@H](NC(=O)[C@@H](N)Cc1ccc(O)cc1)C(=O)NC1Cc2ccccc2CN(CC(=O)N[C@@H](Cc2ccc(O)cc2)C(=O)N2CCC[C@H]2C(=O)N[C@@H](CO)C(N)=O)C1=O (some centres undefined)
IC50 [6]: 11 nM | IC50 [7]: 17.4 nM

Cc1cc(O)cc(C)c1C[C@H](N)C(=O)N[C@H](C)C(=O)N[C@@H]1Cc2ccccc2CN(CC(N)=O)C1=O
Ki [1]: 0.33 nM | Ki [2]: 337 nM | Ratio Ki [3]: 1020 | EC50 [4]: 64.2 nM | Emax [5]: 178%

Cc1cc(O)cc(C)c1C[C@H](N)C(=O)N[C@H](C)C(=O)N[C@H]1C(=O)N(CC(N)=O)Cc2ccccc2[C@@H]1C
Ki [1]: 0.025 nM | Ki [2]: 24 nM | Ratio Ki [3]: 960 | EC50 [4]: 9.3 nM | Emax [5]: 149%

Cc1cc(O)cc(C)c1C[C@H](N)C(=O)N[C@H](C)C(=O)N[C@H]1Cc2ccccc2CN(CC(N)=O)C1=O
Ki [1]: 0.047 nM | Ki [2]: 2.4 nM | Ratio Ki [3]: 51 | EC50 [4]: 18 nM | Emax [5]: 161%

C[C@H](C(=O)NC1Cc2ccccc2CN(CC(N)=O)C1=O)N1Cc2cc(O)ccc2CC(N)C1=O (some centres undefined)
IC50 [6]: 20.8 nM | IC50 [8]: 3.64 nM
